Test results taken from ChEMBL document CHEMBL4382237, “Design, Synthesis, and Biological Evaluation of 2-Nitroimidazopyrazin-one/-es with Antitubercular and Antiparasitic Activity” (J Med Chem, 2018).
Converted amounts (≈) assume the structure as drawn. The source made the active and inactive calls. The rule behind the calls is not given here.

How the values were obtained:
Giardia intestinalis [1] = test: Antiparasitic activity against Giardia lamblia WB trophozoites after 24 to 48 hrs by CellTiter-Glo luminescent cell viability assay; settings: Giardia duodenalis
Entamoeba histolytica = test: Antiparasitic activity against Entamoeba histolytica HM-1:IMSS trophozoites after 24 to 48 hrs by CellTiter-Glo luminescent cell viability assay; type: functional, organism-based
Summary of the method: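 Axenic trophozoites were kept in TYI-S-33 with penicillin (100 U/mL) and streptomycin (100 µg/mL) and harvested in log phase. 5000 parasites per well were exposed to a final 8-point two-fold series of 0.39–50 µM, from 10 mM DMSO stocks. Plates were incubated 24–48 h at 37 °C under anaerobic conditions. ATP luminescence viability was read in triplicate. Percent inhibition is given at the highest concentration tested.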

[2] = tested on: Mycobacterium tuberculosis; test: Antibacterial activity against Mycobacterium tuberculosis H37Rv after 5 days under normoxic condition by resazurin dye-based fluorescence assay; type: functional, organism-based
Summary of the method: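 H37Rv grown in 7H9/ADC/glycerol/Tyloxapol to mid-exponential phase, diluted to OD600 0.001 (~2 x 10^4 CFU/mL) in 7H9S with serially diluted compound. Incubated 5 days at 37 °C, then resazurin and Tween-80 added. Fluorescence (ex 530/em 590 nm) read after 24 h, normalised to no-drug and no-bacteria wells.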

[3] = tested on: Mycobacterium tuberculosis; test: Antibacterial activity against non-replicating Mycobacterium tuberculosis H37Rv after 5 days under hypoxic condition by resazurin dye-based fluorescence assay; type: functional; settings: 120 h
Summary of the method: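 Same H37Rv inoculum (OD600 0.001, ~2 x 10^4 CFU/mL) in 7H9S with serially diluted compound. Plates held 5 days at 0.1% oxygen, then resazurin plus Tween-80 added.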

[4] = tested on: Trypanosoma brucei brucei; test: Antiparasitic activity against bloodstream form of Trypanosoma brucei brucei strain 427 after 48 hrs by resazurin dye-based assay; type: functional, organism-based; settings: for IC50: strain 427, 48 h
[5] = Metabolic stability in human liver microsomes assessed as parent compound remaining at 3 uM after 2 hrs by LC-MS/MS analysis
[6] = Metabolic stability in CD-1 mouse liver microsomes assessed as parent compound remaining at 3 uM after 2 hrs by LC-MS/MS analysis
[7] = Metabolic stability in human plasma assessed as parent compound remaining at 3 uM after 2 hrs by LC-MS/MS analysis
[8] = Metabolic stability in CD-1 mouse plasma assessed as parent compound remaining at 3 uM after 2 hrs by LC-MS/MS analysis
[9] = Protein binding in human plasma at 5 uM after 30 mins by LC-MS/MS analysis based ultrafiltration method; settings: 0.5 h
[10] = Apparent permeability across apical to basolateral side in human Caco2 cells at 2 uM after 2 hrs by lucifer yellow dye-based LC-MS/MS analysis; settings: caco-2, 2 h
[11] = Apparent permeability across basolateral to apical side in human Caco2 cells at 2 uM after 2 hrs by lucifer yellow dye-based LC-MS/MS analysis; settings: caco-2, 2 h
[12] = Apparent permeability across apical to basolateral side in human Caco2 cells assessed as mean drug recovery at 2 uM after 2 hrs by lucifer yellow dye-based LC-MS/MS analysis; settings: caco-2, 2 h
[13] = Apparent permeability across basolateral to apical side in human Caco2 cells assessed as mean drug recovery at 2 uM after 2 hrs by lucifer yellow dye-based LC-MS/MS analysis; settings: Caco-2
[14] = buffer, 24 h, 200 µM
[15] = buffer, pH 7.4, 24 h, 200 µM
physchem [16] = settings: water
physchem [17] = settings: PBS, pH 7.4
Giardia intestinalis [18] = test: Antiparasitic activity against Giardia lamblia WB trophozoites after 24 to 48 hrs by CellTiter-Glo luminescent cell viability assay; settings: Giardia duodenalis
Clostridioides difficile = test: Antibacterial activity against Clostridium difficile 630 ATCC BAA-1382 by broth microdilution assay; type: functional
Summary of the method: (§1)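 Broth microdilution run essentially per an earlier report. MIC taken as the lowest concentration with no visible growth. Replicates typically agreed within one 2-fold dilution. The median MIC is reported, with a range where the median fell between two tested concentrations.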

Staphylococcus aureus = test: Antibacterial activity against methicillin-resistant Staphylococcus aureus ATCC […] by broth microdilution assay; type: functional
Escherichia coli = test: Antibacterial activity against Escherichia coli ATCC 25922 by broth microdilution assay; type: functional; summary of the method: as §1
Klebsiella pneumoniae = test: Antibacterial activity against Klebsiella pneumoniae 700603 by broth microdilution assay; type: functional; summary of the method: as §1
Acinetobacter baumannii = test: Antibacterial activity against Acinetobacter baumannii ATCC 19606 by broth microdilution assay; type: functional; settings: ATCC 19606 = CIP 70.34 = JCM 6841; summary of the method: as §1
Pseudomonas aeruginosa = test: Antibacterial activity against Pseudomonas aeruginosa ATCC 27853 by broth microdilution assay; type: functional; summary of the method: as §1
Candida albicans = test: Antifungal activity against Candida albicans ATCC 90028 by broth microdilution assay; type: functional; summary of the method: as §1
Cryptococcus neoformans = test: Antifungal activity against Cryptococcus neoformans H99 ATCC […] broth microdilution assay; type: functional; settings: var. grubii H99 ATCC 208821; summary of the method: as §1
HEK293 = test: Cytotoxicity against HEK293 cells after 24 hrs by resazurin dye-based fluorescence assay; type: cell-based; settings: human, hek293, 24 h
Summary of the method: (§2)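 HEK293 (3000/well) and HepG2 (5000/well) were grown 24 h in DMEM with 10% FBS at 37 °C, 5% CO2. Cells were then exposed 24 h to a dilution series up to 100 µM (0.5% DMSO). 5 µM resazurin was added for 2 h, read at ex 560/em 590. 1% Triton X-100 served as lysis control. CC50 was derived from the curves.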

HepG2 = test: Cytotoxicity against human HepG2 cells after 24 hrs by resazurin dye-based fluorescence assay; type: cell-based; settings: hepg2, 24 h; summary of the method: as §2

Compound | IC50 (Giardia intestinalis [1]) | IC50 (Giardia intestinalis [1]; read-out: pIC50 (converted)) | IC50 (Entamoeba histolytica; read-out: IC50) | IC50 (Entamoeba histolytica; read-out: pIC50 (converted)) | MIC [2] | MIC [3] | IC50 ([4]; read-out: IC50) | IC50 ([4]; read-out: pIC50 (converted)) | Stability [5] | Stability [6] | Stability [7] | Stability [8] | PPB [9] | Drug recovery [12] | recovery at 2 h, 2 µM [13] | further results
Cc1cn2cc([N+](=O)[O-])nc2c(OCc2ccc(OC(F)(F)F)cc2)n1 | 7.4 µM | 7.94 µM | 9.5 µM | 10 µM | >32 µg/mL | > 32 µg/mL | > 40 µM | > 39.8 µM | 69% | 7.9% | 94% | > 99% | > 99% |  |  | 
O=[N+]([O-])c1cn2c(n1)OC[C@@H](OCc1ccc(OC(F)(F)F)cc1)C2 [PRETOMANID] |  |  |  |  |  |  |  |  |  |  |  |  |  | 81% | 101% | Papp [10]: 29 ×10⁻⁶ cm/s; Papp [11]: 22 ×10⁻⁶ cm/s
CC(=O)OCCn1c(-c2ccccc2)cn2cc([N+](=O)[O-])nc2c1=O | 11 µM | 10 µM | 34 µM | 31.6 µM |  | > 32 µg/mL | 0.86 µM | 0.794 µM |  |  |  |  |  |  |  | log(Kinetic_solubility) [14]: > -4; log(Kinetic_solubility) [15]: > -4; solubility kinetic at 24 h, 200 µM (physchem [16]): > 100 µM; solubility kinetic at 24 h, 200 µM (physchem [17]): > 100 µM
O=c1c2nccn2ccn1Cc1ccc(F)cc1 |  |  |  |  |  |  |  |  |  |  |  |  |  |  |  | Activity (Entamoeba histolytica): inactive; Activity [4]: inactive; Activity (Giardia intestinalis [18]): inactive
O=c1c2nc([N+](=O)[O-])cn2ccn1Cc1ccc(F)cc1 | 6.4 µM | 6.31 µM | > 50 µM |  | 1 µg/mL (≈ 3.47 µM) | 2 µg/mL (≈ 6.94 µM) | 2.9 µM | 3.16 µM | 99% | > 99% | 98% | > 99% | 82% |  |  | MIC (Clostridioides difficile): > 64 µg/mL; MIC (Staphylococcus aureus): > 32 µg/mL; MIC (Escherichia coli): > 32 µg/mL; MIC (Klebsiella pneumoniae): > 32 µg/mL; MIC (Acinetobacter baumannii): > 32 µg/mL; MIC (Pseudomonas aeruginosa): > 32 µg/mL; MIC (Candida albicans): > 32 µg/mL; MIC (Cryptococcus neoformans): > 32 µg/mL; CC50 (HEK293): > 100 µM; CC50 (HepG2): > 100 µM
Cc1ccc(Cn2c(C)c(C)n3cc([N+](=O)[O-])nc3c2=O)cc1 | 5.2 µM | 5.01 µM | 33 µM | 31.6 µM | 2 µg/mL (≈ 6.4 µM) | 4 µg/mL (≈ 12.8 µM) | 0.25 µM | 0.251 µM |  |  |  |  |  |  |  | log(Kinetic_solubility) [14]: < -5; log(Kinetic_solubility) [15]: < -5; solubility kinetic at 24 h, 200 µM (physchem [17]): < 10 µM
C[C@H]1O[C@@H](O[C@H]2[C@@H](O)C[C@H](O[C@H]3[C@@H](O)C[C@H](O[C@H]4CC[C@@]5(C)[C@H](CC[C@@H]6[C@@H]5C[C@@H](O)[C@]5(C)[C@@H](C7=CC(=O)OC7)CC[C@]65O)C4)O[C@@H]3C)O[C@@H]2C)C[C@H](O)[C@@H]1O [DIGOXIN] |  |  |  |  |  |  |  |  |  |  |  |  |  | < 72% | 88% | 
O=c1c2nc([N+](=O)[O-])cn2ccn1Cc1ccc(OC(F)(F)F)cc1 |  |  |  |  |  |  |  |  | > 99% | > 99% | > 99% | > 99% | 98% | 83% | 97% | MIC (Clostridioides difficile): > 64 µg/mL; Papp [10]: 25 ×10⁻⁶ cm/s; Papp [11]: 22 ×10⁻⁶ cm/s
Cc1cn2cc([N+](=O)[O-])nc2c(=O)n1Cc1ccc(OC(F)(F)F)cc1 | 5.8 µM | 6.31 µM | > 50 µM | > 50.1 µM | >32 µg/mL | > 32 µg/mL | 0.41 µM | 3.98 µM | > 99% | > 99% | 92% | 99% | 98% |  |  | 
O=c1c2nc([N+](=O)[O-])cn2ccn1Cc1cccc(OC(F)(F)F)c1 |  |  |  |  |  |  |  |  | > 99% | > 99% | > 99% | 97% |  | 88% | 99% | MIC (Clostridioides difficile): > 64 µg/mL; Papp [10]: 24 ×10⁻⁶ cm/s; Papp [11]: 24 ×10⁻⁶ cm/s
O=c1c2nccn2ccn1Cc1ccccc1 |  |  |  |  |  |  |  |  |  |  |  |  |  |  |  | Activity (Entamoeba histolytica): inactive; Activity [4]: inactive; Activity (Giardia intestinalis [18]): inactive
